Assay results as given in ChEMBL document CHEMBL2150988, “Preparation and optimization of new 4-(morpholin-4-yl)-(6-oxo-1,6-dihydropyrimidin-2-yl)amide derivatives as PI3Kβ inhibitors” (Bioorg Med Chem Lett, 2012).
≈ marks a conversion by molar mass, not a printed value.

Legend:
[1] = target: Phosphatidylinositol 4,5-bisphosphate 3-kinase catalytic subunit alpha isoform (Homo sapiens, UniProt P42336); experiment: Inhibition of PI3Kalpha
[2] = target: Phosphatidylinositol 4,5-bisphosphate 3-kinase catalytic subunit gamma isoform (Homo sapiens, UniProt P48736); experiment: Inhibition of PI3Kgamma
[3] = Inhibition of Akt phosphorylation at S473 in PTEN deficient human PC3 cells; format: cell-based; conditions: PC-3
[4] = target: Phosphatidylinositol 4,5-bisphosphate 3-kinase catalytic subunit beta isoform (Homo sapiens, UniProt P42338); experiment: Inhibition of PI3Kbeta
[5] = target: T1, Phosphatidylinositol 4,5-bisphosphate 3-kinase catalytic subunit delta isoform (Homo sapiens, UniProt O00329); experiment: Inhibition of PI3Kdelta
T1 sequence (O00329 whole entry): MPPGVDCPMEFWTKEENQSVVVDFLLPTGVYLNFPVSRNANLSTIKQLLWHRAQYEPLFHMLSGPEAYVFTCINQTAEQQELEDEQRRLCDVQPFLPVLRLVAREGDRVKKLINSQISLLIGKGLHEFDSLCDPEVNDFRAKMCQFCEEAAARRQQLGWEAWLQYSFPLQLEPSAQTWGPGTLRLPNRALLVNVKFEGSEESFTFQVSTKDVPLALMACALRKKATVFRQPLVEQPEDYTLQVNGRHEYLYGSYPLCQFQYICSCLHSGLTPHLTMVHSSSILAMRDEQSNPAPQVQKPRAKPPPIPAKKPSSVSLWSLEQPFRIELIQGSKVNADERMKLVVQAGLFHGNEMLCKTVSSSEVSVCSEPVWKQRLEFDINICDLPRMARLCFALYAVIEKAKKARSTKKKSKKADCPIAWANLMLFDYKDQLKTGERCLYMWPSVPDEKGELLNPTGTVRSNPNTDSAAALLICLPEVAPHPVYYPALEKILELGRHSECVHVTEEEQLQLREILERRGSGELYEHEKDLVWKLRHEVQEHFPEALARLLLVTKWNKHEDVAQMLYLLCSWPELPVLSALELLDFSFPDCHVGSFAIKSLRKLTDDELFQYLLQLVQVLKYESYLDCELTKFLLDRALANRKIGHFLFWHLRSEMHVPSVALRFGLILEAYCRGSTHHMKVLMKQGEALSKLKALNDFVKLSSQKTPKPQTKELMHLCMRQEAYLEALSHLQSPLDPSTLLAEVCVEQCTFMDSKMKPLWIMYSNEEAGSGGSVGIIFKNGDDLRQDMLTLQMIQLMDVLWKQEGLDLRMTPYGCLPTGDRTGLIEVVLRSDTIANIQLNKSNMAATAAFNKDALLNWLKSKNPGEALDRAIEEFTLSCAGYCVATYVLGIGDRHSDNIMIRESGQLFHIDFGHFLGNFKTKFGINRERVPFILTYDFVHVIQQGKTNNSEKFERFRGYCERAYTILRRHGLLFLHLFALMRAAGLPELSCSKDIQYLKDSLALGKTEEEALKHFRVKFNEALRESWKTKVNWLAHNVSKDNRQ

[6] = Drug metabolism in human liver microsomes after 20 mins; format: ADME, Microsome; conditions: read-out: Drug metabolism
In short: (§1)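 Liver microsomes (human or mouse) incubated with compound for 20 min; %lability reported as % of compound metabolized.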

[7] = Drug metabolism in mouse liver microsomes after 20 mins; format: ADME, Microsome; conditions: read-out: Drug metabolism; in short: as §1
Cytochrome P450 3A4 = Cytochrome P450 3A4 (Homo sapiens, UniProt P08684); experiment: Inhibition of human recombinant CYP3A4; format: ADME
[8] = Equilibrium solubility of the compound in phosphate buffer at pH 7.4 after 16 hrs by HPLC analysis; format: physicochemical
[9] = Apparent permeability across human Caco2/TC7 cells; format: ADME, cell-based; conditions: Caco-2
In short: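 Caco-2 TC7 clone monolayers; transport measured in both apical-to-basolateral and basolateral-to-apical directions, giving Papp (nm/s) and an efflux ratio.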

Cytochrome P450 3A4, sequence (P08684 whole entry): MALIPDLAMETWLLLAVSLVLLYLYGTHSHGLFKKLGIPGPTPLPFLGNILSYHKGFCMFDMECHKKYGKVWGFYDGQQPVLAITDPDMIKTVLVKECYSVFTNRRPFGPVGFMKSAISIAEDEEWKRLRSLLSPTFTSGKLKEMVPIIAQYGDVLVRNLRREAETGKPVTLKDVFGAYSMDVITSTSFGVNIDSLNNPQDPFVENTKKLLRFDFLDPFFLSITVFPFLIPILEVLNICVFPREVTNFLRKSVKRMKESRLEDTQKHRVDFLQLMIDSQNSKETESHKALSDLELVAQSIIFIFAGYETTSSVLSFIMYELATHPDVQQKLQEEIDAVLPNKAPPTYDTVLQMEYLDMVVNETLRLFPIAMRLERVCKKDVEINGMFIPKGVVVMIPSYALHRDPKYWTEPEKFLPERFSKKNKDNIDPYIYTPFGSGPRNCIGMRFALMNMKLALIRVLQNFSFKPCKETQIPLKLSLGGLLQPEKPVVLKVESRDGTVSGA
Phosphatidylinositol 4,5-bisphosphate 3-kinase catalytic subunit gamma isoform, sequence (P48736 whole entry, canonical isoform): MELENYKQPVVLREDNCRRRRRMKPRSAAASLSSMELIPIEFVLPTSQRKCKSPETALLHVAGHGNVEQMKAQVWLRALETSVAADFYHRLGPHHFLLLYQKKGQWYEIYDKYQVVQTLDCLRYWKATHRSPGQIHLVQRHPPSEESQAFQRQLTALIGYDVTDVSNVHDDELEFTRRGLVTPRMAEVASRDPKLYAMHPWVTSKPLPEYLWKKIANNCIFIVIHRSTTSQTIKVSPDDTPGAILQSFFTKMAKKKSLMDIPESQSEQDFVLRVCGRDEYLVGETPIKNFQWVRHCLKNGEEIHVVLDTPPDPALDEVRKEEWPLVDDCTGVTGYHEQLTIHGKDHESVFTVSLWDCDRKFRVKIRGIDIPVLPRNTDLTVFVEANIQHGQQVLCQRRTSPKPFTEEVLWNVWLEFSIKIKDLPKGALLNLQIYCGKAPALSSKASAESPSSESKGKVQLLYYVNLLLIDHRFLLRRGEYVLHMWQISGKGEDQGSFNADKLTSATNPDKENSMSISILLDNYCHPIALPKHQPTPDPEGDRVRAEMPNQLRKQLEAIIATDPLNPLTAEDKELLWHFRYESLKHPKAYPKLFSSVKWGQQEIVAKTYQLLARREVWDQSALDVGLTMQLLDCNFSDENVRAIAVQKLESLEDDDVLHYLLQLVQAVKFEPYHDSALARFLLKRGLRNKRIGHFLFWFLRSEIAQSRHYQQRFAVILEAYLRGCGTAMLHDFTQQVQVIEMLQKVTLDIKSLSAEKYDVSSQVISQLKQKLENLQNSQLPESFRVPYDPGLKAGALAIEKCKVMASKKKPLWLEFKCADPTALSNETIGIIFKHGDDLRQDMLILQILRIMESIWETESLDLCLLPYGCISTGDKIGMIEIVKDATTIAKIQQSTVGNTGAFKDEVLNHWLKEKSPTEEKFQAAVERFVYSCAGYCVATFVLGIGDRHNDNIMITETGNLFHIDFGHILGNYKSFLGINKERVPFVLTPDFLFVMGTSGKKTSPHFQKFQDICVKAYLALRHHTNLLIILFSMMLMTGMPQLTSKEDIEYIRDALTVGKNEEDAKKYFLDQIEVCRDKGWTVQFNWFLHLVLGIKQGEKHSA
Phosphatidylinositol 4,5-bisphosphate 3-kinase catalytic subunit alpha isoform, sequence (P42336 whole entry, canonical isoform): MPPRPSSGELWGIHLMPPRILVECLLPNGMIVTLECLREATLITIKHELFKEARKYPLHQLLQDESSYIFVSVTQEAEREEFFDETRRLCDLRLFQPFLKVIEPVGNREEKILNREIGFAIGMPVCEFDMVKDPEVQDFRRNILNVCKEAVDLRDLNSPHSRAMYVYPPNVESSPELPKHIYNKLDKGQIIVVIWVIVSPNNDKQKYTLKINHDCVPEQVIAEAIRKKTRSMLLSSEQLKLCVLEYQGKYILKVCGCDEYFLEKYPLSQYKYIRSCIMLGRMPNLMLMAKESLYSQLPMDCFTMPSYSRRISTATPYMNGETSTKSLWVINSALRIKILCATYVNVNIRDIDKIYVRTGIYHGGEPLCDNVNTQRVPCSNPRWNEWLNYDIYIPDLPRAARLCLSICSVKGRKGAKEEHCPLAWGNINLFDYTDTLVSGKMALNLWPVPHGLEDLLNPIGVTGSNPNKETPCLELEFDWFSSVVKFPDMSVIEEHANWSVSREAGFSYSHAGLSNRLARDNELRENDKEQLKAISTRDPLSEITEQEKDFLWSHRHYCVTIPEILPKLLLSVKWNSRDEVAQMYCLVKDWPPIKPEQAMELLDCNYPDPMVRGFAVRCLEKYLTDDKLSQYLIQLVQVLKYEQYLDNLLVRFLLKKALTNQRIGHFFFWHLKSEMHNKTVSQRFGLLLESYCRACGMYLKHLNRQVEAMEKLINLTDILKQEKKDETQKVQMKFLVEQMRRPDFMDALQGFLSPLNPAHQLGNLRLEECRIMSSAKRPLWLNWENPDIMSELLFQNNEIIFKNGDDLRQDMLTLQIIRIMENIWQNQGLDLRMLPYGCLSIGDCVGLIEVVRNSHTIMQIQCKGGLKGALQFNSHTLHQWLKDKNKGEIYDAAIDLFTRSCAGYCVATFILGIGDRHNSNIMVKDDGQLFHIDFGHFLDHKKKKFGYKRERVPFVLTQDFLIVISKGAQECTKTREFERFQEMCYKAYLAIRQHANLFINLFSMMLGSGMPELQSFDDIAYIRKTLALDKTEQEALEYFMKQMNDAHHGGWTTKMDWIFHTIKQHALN
Phosphatidylinositol 4,5-bisphosphate 3-kinase catalytic subunit beta isoform, sequence (P42338 whole entry, canonical isoform): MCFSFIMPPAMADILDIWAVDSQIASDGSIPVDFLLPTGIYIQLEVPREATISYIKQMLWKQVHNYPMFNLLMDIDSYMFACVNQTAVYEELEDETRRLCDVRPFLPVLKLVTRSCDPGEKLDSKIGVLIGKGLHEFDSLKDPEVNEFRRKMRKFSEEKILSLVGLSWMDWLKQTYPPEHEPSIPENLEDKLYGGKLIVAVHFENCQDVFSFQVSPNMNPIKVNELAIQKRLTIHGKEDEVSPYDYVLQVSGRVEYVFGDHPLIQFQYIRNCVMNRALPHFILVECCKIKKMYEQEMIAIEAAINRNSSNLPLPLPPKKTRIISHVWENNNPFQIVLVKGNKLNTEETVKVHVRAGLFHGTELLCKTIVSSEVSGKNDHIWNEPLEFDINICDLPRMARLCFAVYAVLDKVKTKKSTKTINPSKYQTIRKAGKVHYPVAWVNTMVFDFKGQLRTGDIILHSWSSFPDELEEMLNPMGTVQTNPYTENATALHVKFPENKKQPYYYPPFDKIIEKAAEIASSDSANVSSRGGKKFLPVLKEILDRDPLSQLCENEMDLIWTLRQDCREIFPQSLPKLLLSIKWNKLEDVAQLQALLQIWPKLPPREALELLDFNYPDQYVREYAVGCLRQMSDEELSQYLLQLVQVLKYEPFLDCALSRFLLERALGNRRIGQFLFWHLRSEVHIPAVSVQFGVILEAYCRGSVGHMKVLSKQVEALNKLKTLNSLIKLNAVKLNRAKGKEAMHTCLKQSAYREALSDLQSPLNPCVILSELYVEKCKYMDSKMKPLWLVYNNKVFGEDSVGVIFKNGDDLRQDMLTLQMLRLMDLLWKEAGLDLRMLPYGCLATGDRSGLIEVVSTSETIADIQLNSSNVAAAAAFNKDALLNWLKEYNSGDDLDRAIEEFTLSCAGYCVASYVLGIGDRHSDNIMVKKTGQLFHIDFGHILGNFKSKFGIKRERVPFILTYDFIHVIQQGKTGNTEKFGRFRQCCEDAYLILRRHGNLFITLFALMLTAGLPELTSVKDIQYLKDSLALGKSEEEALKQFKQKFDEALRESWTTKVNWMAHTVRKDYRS

IC50 [1] [µM]	IC50 [2] [µM]	IC50 [3] [µM]	IC50 [4] [µM]	IC50 [5] [µM]	metabolised at 20 min [6] [%]	metabolised at 20 min [7] [%]	IC50 (Cytochrome P450 3A4) [µM]	solubility thermodynamic at 16 h [8] [µM]	Papp [9] [nm/s]	Structure (SMILES)
> 10	> 10	0.349	0.142	2.45	–	–	–	–	–	O=C(Cc1nc(N2CCOCC2)cc(=O)[nH]1)Nc1ccccc1F
6.22	> 10	0.074	0.081	1.11	55	21	–	–	–	O=C(Cc1nc(N2CCOCC2)cc(=O)[nH]1)Nc1cccc(F)c1
2.87	> 10	0.031	0.013	0.086	24	27	> 40	45 (≈ 15 µg/mL)	6	O=C(Cc1nc(N2CCOCC2)cc(=O)[nH]1)Nc1ccc(F)cc1
> 10	> 10	0.586	0.236	4.27	–	–	–	–	–	Cc1ccccc1NC(=O)Cc1nc(N2CCOCC2)cc(=O)[nH]1
0.626	7.07	0.045	0.017	0.164	80	54	–	3 (≈ 0.985 µg/mL)	14	Cc1cccc(NC(=O)Cc2nc(N3CCOCC3)cc(=O)[nH]2)c1
2.27	5.09	1.42	0.398	2.78	–	–	–	–	–	O=C(Cc1nc(N2CCOCC2)cc(=O)[nH]1)Nc1ccc(Cl)cc1
2.55	> 10	0.1	0.033	0.278	43	22	> 40	9 (≈ 3.14 µg/mL)	8	O=C(Cc1nc(N2CCOCC2)cc(=O)[nH]1)Nc1cccc(Cl)c1
2.37	> 10	0.047	0.015	0.611	76	47	> 40	38 (≈ 13.1 µg/mL)	3	COc1cccc(NC(=O)Cc2nc(N3CCOCC3)cc(=O)[nH]2)c1
3.84	> 10	0.055	0.053	0.135	25	11	–	3 (≈ 1.05 µg/mL)	8	O=C(Cc1nc(N2CCOCC2)cc(=O)[nH]1)Nc1ccc(F)c(F)c1
1.9	6.71	0.019	0.002	0.137	40	14	–	3 (≈ 1.1 µg/mL)	8	O=C(Cc1nc(N2CCOCC2)cc(=O)[nH]1)Nc1ccc(F)c(Cl)c1
8.14	> 10	1.75	0.175	4.65	–	–	–	–	–	COC(=O)c1cc(NC(=O)Cc2nc(N3CCOCC3)cc(=O)[nH]2)ccc1F
4.35	> 10	1.26	0.047	3.36	–	–	–	–	–	O=C(Cc1nc(N2CCOCC2)cc(=O)[nH]1)Nc1ccc(F)c([N+](=O)[O-])c1
> 10	> 10	0.34	0.469	4.29	–	–	–	–	–	Cn1c(CC(=O)Nc2ccccc2)nc(N2CCOCC2)cc1=O
> 10	> 10	0.11	0.244	1.47	–	–	–	–	–	Cn1c(CC(=O)Nc2ccc(F)cc2)nc(N2CCOCC2)cc1=O
8.51	> 10	0.1	0.262	1.77	–	–	–	–	–	Cn1c(CC(=O)Nc2ccc(F)c(F)c2)nc(N2CCOCC2)cc1=O
7.61	> 10	0.094	0.387	2.21	–	–	–	–	–	Cn1c(CC(=O)Nc2ccc(F)c(Br)c2)nc(N2CCOCC2)cc1=O
> 10	> 10	0.1	0.104	2.4	–	–	–	–	–	COc1cc(NC(=O)Cc2nc(N3CCOCC3)cc(=O)n2C)ccc1F
